Experimental data of several laboratories.
Target: Phosphatidylinositol 4-phosphate 5-kinase type-1 alpha (PIP5K1A, Homo sapiens, UniProt Q99755)

SMILES | test | conditions | remaining binding [%]
O=C(c1ccc(Nc2ncc(Cl)c(-c3ccc(Cl)s3)n2)cc1)N1CCC(N2CCCC2)CC1 | binding, competition with immobilised ligand | 1 µM | 3
CN(C(=O)c1ccccc1)c1cc(N(C)c2ccc3c(c2)CCc2ccc(C(=O)NCCN4CCOCC4)cc2C3=O)ccc1F | cell-free assay, competition with immobilised ligand | 1 µM | 100
CN(C)c1nccc(-c2cnn3ncccc23)n1 | binding | 1 µM | 100
C=CC(=O)N1CCC(C(=O)NCC(=O)N2CCN(c3nc(-c4cnc(N)nc4C(F)F)nc(N4CCOCC4)n3)CC2)CC1 | binding, competition with immobilised ligand | 1 µM | 100
Cc1cc(NC(=O)c2cccc(S(F)(F)(F)(F)F)c2)cc(-n2ccn3nc(-c4cccnc4)cc23)c1 | cell-free assay, competition with immobilised ligand | 1 µM | 100
CN(C)c1ncc(F)c(-c2cnn3ncccc23)n1 | binding | 1 µM | 100
O=C(NCCCN1CCOCC1)c1ccc(Nc2nccc(-c3cc4ccccc4s3)n2)cc1 | binding, competition with immobilised ligand | 1 µM | 4.2
c1cncc(-c2cccc(Nc3nccc(NC4CCCCC4)n3)c2)c1 | binding, competition with immobilised ligand | 10 µM | 71
C[C@@H]1CCN(c2nccc(-c3cnn4ncccc34)n2)C1 | binding | 1 µM | 52
O=C(NCCCN1CCOCC1)c1ccc(Nc2ncc(Cl)c(-c3ccc(Cl)s3)n2)cc1 | binding, competition with immobilised ligand | 1 µM | 8.3
CCN1CCN(Cc2ccc(C(=O)Nc3ccc(C)c(Oc4ccc5c(c4)CC(=O)N5)c3)cc2C(F)(F)F)CC1 | binding, competition with immobilised ligand | 1 µM | 100
Cc1cc(C)c(-n2ccn3nc(-c4cccnc4)cc23)cc1NC(=O)c1cc(C#N)cc(S(F)(F)(F)(F)F)c1 | cell-free assay, competition with immobilised ligand | 0.1 µM | 95
COc1cnc(Nc2cccc(S(N)(=O)=O)c2)nc1N1CCN(c2ccccc2)CC1 | binding, competition with immobilised ligand | 1 µM | 93
CC1CCCN1c1nccc(-c2cnn3ncccc23)n1 (stereo not shown) | binding | 1 µM | 100
O=C(NCC1CCOCC1)c1n[nH]cc1NC(=O)c1c(F)cccc1F | binding, competition with immobilised ligand | 1 µM | 100
COc1cc(-c2cn(C3CCc4ccccc4N(CC(F)(F)F)C3=O)nn2)ccc1-n1ccc(C)n1 (stereo not shown) | cell-free assay, competition with immobilised ligand | 1 µM | 96
C[C@@H](c1ccc(-n2cnc3c(N)ncnc32)cc1)N1CCc2nn(C)c(Cc3ccccc3)c2C1=O | binding, competition with immobilised ligand | 0.1 µM | 87
CN(c1nccc(-c2cnn3ncccc23)n1)C1CC1 | binding | 1 µM | 100
C[C@H](c1cccc(C#N)c1)n1cc(Cl)cc(C(N)=O)c1=N | cell-free assay, competition with immobilised ligand | 1 µM | 100
CN(C)c1nccc(-c2cnc3ncccn23)n1 | binding | 1 µM | 72
COc1ccc2cc(OCC3(C(=O)O)CN(C(=O)c4ccc(F)cc4)C3)ccc2c1 | cell-free assay, competition with immobilised ligand | 1 µM | 100
FC(F)(F)Oc1cccc(-c2cnc3ccc(-c4ccncc4)nn23)c1 | cell-free assay, competition with immobilised ligand | 5 µM | 20
